“Also recorded” adds a separate entry of the source. Peptide text beside a SMILES is read from it. * marks the point of attachment. AMC = Cc1cc(=O)oc2cc(N*)ccc12
Molecular target: 20S proteasome (sCP), β5 subunit (Homo sapiens, UniProt P28074)
Format: biochemical
Details: Figures 2C and 4B
In short: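 Purified human constitutive 20S proteasome (5 nM) incubated with LLVY-conjugated test substrate (10 μM in aminocoumarin time course) up to 4 h at 37 °C. Free LLVY [M+H] EIC quantified by single-quadrupole LC-MS against a purified LLVY standard curve (20–1250 pmol; LOQ 20 pmol), giving % cleaved. Reference fluorogenic substrates included each replicate; triplicates; one-way ANOVA.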

SMILES: Cc1cc(=O)oc2cc(NC(=O)[C@H](Cc3ccc(O)cc3)NC(=O)[C@@H](NC(=O)[C@H](CC(C)C)NC(=O)[C@@H](N)CC(C)C)C(C)C)ccc12 [LLVY-AMC] (H-LLVY-{AMC})
- Rate of hydrolysis by the sCP in time-dependent MS analysis (in words): hydrolyzed by the sCP faster than TAS-1; also recorded: faster rate than the molecule with 6-aminocoumarin

Source: paper PMC10165662 (Bioorganic & medicinal chemistry letters, 2023)
